{"source": "ChEMBL document CHEMBL4196009", "about": "“Novel vitexin-inspired scaffold against leukemia” (Eur J Med Chem, 2018)", "key": {"Homo sapiens [1]": {"organism": "Homo sapiens", "assay": "Inhibition of RNA polymerase 2 C-terminal domain phosphorylation at Ser2 residue in human KOPN8 cells at 0.5 uM after 3 hrs by Western blot analysis relative to control", "type": "cell-based", "method_in_brief": "(§1)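 KOPN-8 cells were exposed to compound for 3 h and 24 h, with or without N-acetylcysteine added to a parallel set as antioxidant. Lysates were analysed by Western blot for cleaved PARP, Mcl-1, Ser-2-phosphorylated RNAPII CTD, cMyc, total Rb and pRb. Signals were compared against controls for dose-dependent change.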"}, "[2]": {"target": "T1, Retinoblastoma-associated protein (Homo sapiens) (UniProt P06400)", "T1 sequence (whole entry)": "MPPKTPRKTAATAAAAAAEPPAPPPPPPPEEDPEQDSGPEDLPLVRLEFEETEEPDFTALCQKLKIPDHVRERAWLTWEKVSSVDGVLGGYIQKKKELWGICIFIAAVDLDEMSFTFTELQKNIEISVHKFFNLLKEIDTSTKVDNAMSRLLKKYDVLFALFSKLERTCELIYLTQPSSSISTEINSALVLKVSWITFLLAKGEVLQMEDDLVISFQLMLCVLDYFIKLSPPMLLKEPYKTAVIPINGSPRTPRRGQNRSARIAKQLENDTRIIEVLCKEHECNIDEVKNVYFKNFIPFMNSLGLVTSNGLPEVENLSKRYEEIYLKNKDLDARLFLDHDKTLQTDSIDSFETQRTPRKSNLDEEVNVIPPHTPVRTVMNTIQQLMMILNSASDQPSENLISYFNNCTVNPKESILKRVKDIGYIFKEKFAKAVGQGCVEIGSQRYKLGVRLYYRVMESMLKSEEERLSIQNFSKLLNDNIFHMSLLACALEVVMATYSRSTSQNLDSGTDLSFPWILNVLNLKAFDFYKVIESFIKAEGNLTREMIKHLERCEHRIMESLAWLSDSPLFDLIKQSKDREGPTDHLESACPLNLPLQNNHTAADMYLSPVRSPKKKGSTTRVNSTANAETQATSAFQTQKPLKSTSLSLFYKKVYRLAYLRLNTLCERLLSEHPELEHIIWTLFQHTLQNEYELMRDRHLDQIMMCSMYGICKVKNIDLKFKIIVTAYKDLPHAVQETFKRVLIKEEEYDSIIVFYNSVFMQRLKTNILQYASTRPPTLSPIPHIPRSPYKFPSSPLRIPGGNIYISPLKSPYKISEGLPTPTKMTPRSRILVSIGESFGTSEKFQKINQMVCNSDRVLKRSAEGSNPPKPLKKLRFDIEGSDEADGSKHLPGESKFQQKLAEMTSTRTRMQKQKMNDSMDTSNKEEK", "assay": "Inhibition of Rb phosphorylation in human KOPN8 cells assessed as ratio of phosphorylated Rb to total Rb levels at 0.5 uM after 24 hrs by Western blot analysis relative to control", "type": "cell-based", "method_in_brief": "as §1"}, "KOPN-8 [3]": {"tested_on": "KOPN-8", "assay": "Induction of apoptosis in human KOPN8 cells assessed as effect on Mcl-1 level at 0.5 uM after 24 hrs by Western blot analysis relative to control", "type": "functional"}, "KOPN-8 [4]": {"tested_on": "KOPN-8", "assay": "Effect on c-Myc expression in human KOPN8 cells at 0.5 uM after 3 hrs by Western blot analysis relative to control", "type": "functional"}, "MDA-MB-231 [5]": {"tested_on": "MDA-MB-231", "assay": "Cell cycle arrest in human MDA-MB-231 cells assessed as accumulation at G0/G1 phase at 5 uM after 24 hrs by propidium iodide staining-based flow cytometry (reference value: 70.47%)", "type": "functional"}, "Homo sapiens [6]": {"organism": "Homo sapiens", "assay": "Inhibition of RNA polymerase 2 C-terminal domain phosphorylation at Ser2 residue in human KOPN8 cells at 0.5 uM after 24 hrs by Western blot analysis", "type": "cell-based", "method_in_brief": "as §1"}, "KOPN-8 [7]": {"tested_on": "KOPN-8", "assay": "Induction of apoptosis in human KOPN8 cells assessed as upregulation of cleaved PARP level at 0.5 uM after 3 to 24 hrs by Western blot analysis", "type": "functional, cell-based", "method_in_brief": "as §1"}, "BJ": {"tested_on": "BJ", "assay": "Antiproliferative activity against human BJ cells after 72 hrs by CelTiter-Glo assay", "type": "cell-based"}, "Homo sapiens [8]": {"organism": "Homo sapiens", "assay": "Inhibition of RNA polymerase 2 C-terminal domain phosphorylation at Ser2 residue in human KOPN8 cells at 0.5 uM pre-treated with NAC for 1 hr and measured after 24 hrs by Western blot analysis relative to control", "type": "cell-based", "method_in_brief": "as §1"}, "KOPN-8 [9]": {"tested_on": "KOPN-8", "assay": "Induction of apoptosis in human KOPN8 cells assessed as upregulation of cleaved PARP level at 0.5 uM pre-treated with NAC for 1 hr and measured after 3 to 24 hrs by Western blot analysis", "type": "functional, cell-based", "method_in_brief": "as §1"}, "MDA-MB-231 [10]": {"tested_on": "MDA-MB-231", "assay": "Cell cycle arrest in human MDA-MB-231 cells assessed as accumulation at G2/M phase at 5 uM after 24 hrs by propidium iodide staining-based flow cytometry (reference value: 9.38%)", "type": "functional"}, "[11]": {"target": "T1, Retinoblastoma-associated protein (Homo sapiens)", "assay": "Inhibition of Rb phosphorylation in human KOPN8 cells assessed as ratio of phosphorylated Rb to total Rb levels at 0.5 uM after 3 hrs by Western blot analysis relative to control", "type": "cell-based", "method_in_brief": "(§2)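 KOPN-8 pre-B ALL cells were treated for 3 h and 24 h, with or without N-acetyl cysteine added to a parallel set of cells as an antioxidant/ROS quencher. Lysates were analysed by Western blot for phosphorylated Rb and total Rb. The same blots also probed PARP cleavage, Mcl-1, Ser-2-phosphorylated RNAPII CTD and cMyc.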"}, "UoC-B1": {"tested_on": "UoC-B1", "assay": "Antiproliferative activity against human UOCB1 cells after 72 hrs by CelTiter-Glo assay", "type": "functional, cell-based", "conditions": "UoC-B1, 72 h"}, "MDA-MB-231 [12]": {"tested_on": "MDA-MB-231", "assay": "Cell cycle arrest in human MDA-MB-231 cells assessed as accumulation at S phase at 5 uM after 24 hrs by propidium iodide staining-based flow cytometry (reference value: 20.15%)", "type": "functional"}, "Homo sapiens [13]": {"organism": "Homo sapiens", "assay": "Inhibition of RNA polymerase 2 C-terminal domain phosphorylation at Ser2 residue in human KOPN8 cells at 0.5 uM pre-treated with NAC for 1 hr and measured after 3 hrs by Western blot analysis relative to control", "type": "cell-based", "method_in_brief": "as §1"}, "KOPN-8 [14]": {"tested_on": "KOPN-8", "assay": "Induction of apoptosis in human KOPN8 cells assessed as effect on Mcl-1 level at 0.5 uM after 3 hrs by Western blot analysis relative to control", "type": "functional"}, "KOPN-8 [15]": {"tested_on": "KOPN-8", "assay": "Antiproliferative activity against human KOPN8 cells after 72 hrs by CelTiter-Glo assay", "type": "functional, cell-based", "conditions": "KOPN-8, 72 h"}, "KOPN-8 [16]": {"tested_on": "KOPN-8", "assay": "Induction of apoptosis in human KOPN8 cells assessed as effect on Mcl-1 level at 0.5 uM pre-treated with NAC for 1 hr and measured after 3 hrs by Western blot analysis relative to control", "type": "functional"}, "SUP-B15": {"tested_on": "SUP-B15", "assay": "Antiproliferative activity against human SUP-B15 cells after 72 hrs by CelTiter-Glo assay", "type": "functional, cell-based", "conditions": "SUP-B15, 72 h"}, "[17]": {"target": "T1, Retinoblastoma-associated protein (Homo sapiens)", "assay": "Inhibition of Rb phosphorylation in human KOPN8 cells assessed as ratio of phosphorylated Rb to total Rb levels at 0.5 uM pre-treated with NAC for 1 hr and measured after 3 hrs by Western blot analysis relative to control", "type": "cell-based", "method_in_brief": "as §2"}, "SEM cells": {"tested_on": "SEM cells", "assay": "Antiproliferative activity against human SEM cells after 72 hrs by CelTiter-Glo assay", "type": "functional, cell-based"}, "HepG2": {"tested_on": "HepG2", "assay": "Antiproliferative activity against human HepG2 cells after 72 hrs by CelTiter-Glo assay", "type": "functional, cell-based", "conditions": "HepG2, 72 h"}, "KOPN-8 [18]": {"tested_on": "KOPN-8", "assay": "Induction of apoptosis in human KOPN8 cells assessed as effect on Mcl-1 level at 0.5 uM pre-treated with NAC for 1 hr and measured after 24 hrs by Western blot analysis relative to control", "type": "functional"}, "[19]": {"target": "T1, Retinoblastoma-associated protein (Homo sapiens)", "assay": "Inhibition of Rb phosphorylation in human KOPN8 cells assessed as ratio of phosphorylated Rb to total Rb levels at 0.5 uM pre-treated with NAC for 1 hr and measured after 24 hrs by Western blot analysis relative to control", "type": "cell-based", "method_in_brief": "as §2"}, "KOPN-8 [20]": {"tested_on": "KOPN-8", "assay": "Effect on c-Myc expression in human KOPN8 cells at 0.5 uM pre-treated with NAC for 1 hr and measured after 24 hrs by Western blot analysis relative to control", "type": "functional"}, "KOPN-8 [21]": {"tested_on": "KOPN-8", "assay": "Effect on c-Myc expression in human KOPN8 cells at 0.5 uM after 24 hrs by Western blot analysis relative to control", "type": "functional"}, "KOPN-8 [22]": {"tested_on": "KOPN-8", "assay": "Effect on c-Myc expression in human KOPN8 cells at 0.5 uM pre-treated with NAC for 1 hr and measured after 3 hrs by Western blot analysis relative to control", "type": "functional"}}, "note": "Activity calls are given as the source filed them. The calls are words filed in the database; no cut-off is given here.", "data": [{"smiles": "CN1CC[C@H](c2c(O)cc(O)c3c(=O)cc(-c4ccccc4Cl)oc23)[C@H](O)C1", "note": "[ALVOCIDIB]", "values": [{"measurement": "fold change (FC)", "setting": "Homo sapiens [1]", "result": 0.4}, {"measurement": "fold change (FC)", "setting": "[2]", "result": 1}, {"measurement": "fold change (FC)", "setting": "KOPN-8 [3]", "result": 0}, {"measurement": "fold change (FC)", "setting": "KOPN-8 [4]", "result": 0.2}, {"measurement": "Activity", "setting": "MDA-MB-231 [5]", "result": 66.03, "unit": "%"}, {"measurement": "fold change (FC)", "setting": "Homo sapiens [6]", "result": 0}, {"measurement": "Activity", "setting": "KOPN-8 [7]", "result": "Active"}, {"measurement": "EC50", "setting": "BJ", "result": "> 86200", "unit": "nM"}, {"measurement": "fold change (FC)", "setting": "Homo sapiens [8]", "result": 0}, {"measurement": "Activity", "setting": "KOPN-8 [9]", "result": "Active"}, {"measurement": "Activity", "setting": "MDA-MB-231 [10]", "result": 16.47, "unit": "%"}, {"measurement": "fold change (FC)", "setting": "[11]", "result": 0.9}, {"measurement": "EC50", "setting": "UoC-B1", "result": 208, "unit": "nM"}, {"measurement": "Activity", "setting": "MDA-MB-231 [12]", "result": 17.5, "unit": "%"}, {"measurement": "fold change (FC)", "setting": "Homo sapiens [13]", "result": 0.6}, {"measurement": "fold change (FC)", "setting": "KOPN-8 [14]", "result": 0.2}, {"measurement": "EC50", "setting": "KOPN-8 [15]", "result": 193, "unit": "nM"}, {"measurement": "fold change (FC)", "setting": "KOPN-8 [16]", "result": 0.2}, {"measurement": "EC50", "setting": "SUP-B15", "result": "> 86200", "unit": "nM"}, {"measurement": "fold change (FC)", "setting": "[17]", "result": 1.1}, {"measurement": "EC50", "setting": "SEM cells", "result": 204, "unit": "nM"}, {"measurement": "EC50", "setting": "HepG2", "result": 146, "unit": "nM"}, {"measurement": "fold change (FC)", "setting": "KOPN-8 [18]", "result": 0}, {"measurement": "fold change (FC)", "setting": "[19]", "result": 1.1}, {"measurement": "fold change (FC)", "setting": "KOPN-8 [20]", "result": 0}, {"measurement": "fold change (FC)", "setting": "KOPN-8 [21]", "result": 0}, {"measurement": "fold change (FC)", "setting": "KOPN-8 [22]", "result": 0.2}]}]}
